The values that follow come from ChEMBL document CHEMBL1125117, “Substituted 1,3-dihydro-2H-pyrrolo[2,3-b]pyridin-2-ones as potential antiinflammatory agents” (1990).

Assay [1] has as its system Rattus norvegicus. Briefly: In vivo effect on prostaglandin and leukotriene mediated production in rat pleural cavity was assessed by the inhibition of cell influx in 5-lipoxygenase/ cyclooxygenase at dose 1.0 mg/kg. Format: functional. The essentials:
(§1)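 Rat reversed passive Arthus pleurisy, oral dosing 1 h before challenge. BSA given iv (5 mg), then rabbit anti-BSA IgG intrapleurally 30 min later. At 4 h, exudate was collected into indomethacin/NDGA and its volume recorded. Neutrophils were counted by Coulter counter. TXB2 and LTE4 in ethanol-extracted supernatant were measured by RIA with tritiated recovery spikes. Reported as % inhibition versus control.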

Assay [2] concerns Rattus norvegicus. The assay can be described thus: In vivo effect on prostaglandin and leukotriene mediated production in rat pleural cavity was assessed by the inhibition of fluid volume in 5-lipoxygenase/ cyclooxygenase at dose 1.0 mg/kg. The class given is functional. The essentials: as §1
The subject of assay [3] is Rattus norvegicus. Briefly: In vivo antiinflammatory activity against edema formation in the noninjected(secondary) paw of the rat (after edema stimulation) at dose 2.0 mg/kg. Format: functional.
The subject of assay [4] is Rattus norvegicus. The assay can be described thus: In vivo antiinflammatory activity against edema formation in the noninjected(secondary) paw of the rat (before edema stimulation) at dose 2.0 mg/kg. The class given is functional. The method in brief: (§2)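 Adjuvant arthritis in rats, prophylactic regimen. Oral dosing began 1 h before challenge and continued for 21 consecutive days. Heat-killed M. tuberculosis in paraffin oil (6 mg/mL), 0.1 mL injected into the left hind paw, with methylcellulose-treated controls. Both hind paw volumes measured by plethysmograph on day 21. Reported as % change relative to control.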

Assay [5] concerns Rattus norvegicus. Briefly: In vivo inhibitory activity against cells in reverse passive Arthus reaction (RPAR) assay at dose 25 mg/kg in the pleural cavity of rats. The class given is functional. The essentials:
(§3)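 Male rats, five per group, dosed orally 1 h before iv BSA antigen (5 mg). Rabbit anti-BSA IgG (0.5 mg) given intrapleurally 30 min later. At 4 h, pleural exudate volume was measured and neutrophils counted (Coulter) after saline-EDTA lavage. Reported as % reduction in cells and fluid relative to control.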

Assay [6] has as its system Rattus norvegicus. The assay can be described thus: In vivo inhibitory activity against fluid in reverse passive Arthus reaction (RPAR) assay at dose 25 mg/kg in the pleural cavity of rats. Format: functional. The essentials:
as §3

Assay [7] has as its system Rattus norvegicus. The assay can be described thus: In vivo effect on prostaglandin and leukotriene mediated production in rat pleural cavity was assessed by the inhibition of TXB2 in 5-lipoxygenase/ cyclooxygenase at dose 25 mg/kg. Format: functional. The essentials: as §1
Assay [8] relates to Rattus norvegicus. Briefly: In vivo effect on prostaglandin and leukotriene mediated production in rat pleural cavity was assessed by the inhibition of cell influx in 5-lipoxygenase/ cyclooxygenase at dose 25 mg/kg. Format: functional. The method in brief: as §1
Assay [9] deals with Rattus norvegicus. Briefly: In vivo effect on prostaglandin and leukotriene mediated production in rat pleural cavity was assessed by the inhibition of fluid volume in 5-lipoxygenase/ cyclooxygenase at dose 25 mg/kg. Format: functional. Particulars: for inhibition in vivo at 25 mg/kg: Rattus norvegicus, Pleural cavity. The essentials: as §1
Assay [10] relates to Rattus norvegicus. Briefly: In vivo antiinflammatory activity against edema formation in the noninjected(secondary) paw of the rat (before edema stimulation) at dose 25 mg/kg. The class given is functional. The method in brief:
as §2

In assay [11] the test system is Rattus norvegicus. Briefly: In vivo antiinflammatory activity against edema formation in the injected(primary) paw of the rat(after edema stimulation) at dose 25 mg/kg. The class given is functional. The method in brief:
(§4)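 Adjuvant arthritis in rats, therapeutic regimen. Heat-killed M. tuberculosis in paraffin oil (6 mg/mL), 0.1 mL injected into the left hind paw. Lesion allowed to develop 7 days before the first oral dose, with methylcellulose-treated controls. Paw volumes measured by plethysmograph, final reading on day 21. Reported as % change in paw volume relative to control.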

Assay [12] has as its system Rattus norvegicus. The assay can be described thus: In vivo antiinflammatory activity against edema formation in the injected(primary) paw of the rat(before edema stimulation) at dose 25 mg/kg. Format: functional. The essentials:
as §2

The subject of assay [13] is Rattus norvegicus. The assay can be described thus: In vivo antiinflammatory activity against edema formation in the noninjected(secondary) paw of the rat (after edema stimulation) at dose 25 mg/kg. The class given is functional. The method in brief: as §4
Assay [14] has as its target T1, Polyunsaturated fatty acid 5-lipoxygenase (Homo sapiens) (UniProt P09917).
T1 sequence (whole entry): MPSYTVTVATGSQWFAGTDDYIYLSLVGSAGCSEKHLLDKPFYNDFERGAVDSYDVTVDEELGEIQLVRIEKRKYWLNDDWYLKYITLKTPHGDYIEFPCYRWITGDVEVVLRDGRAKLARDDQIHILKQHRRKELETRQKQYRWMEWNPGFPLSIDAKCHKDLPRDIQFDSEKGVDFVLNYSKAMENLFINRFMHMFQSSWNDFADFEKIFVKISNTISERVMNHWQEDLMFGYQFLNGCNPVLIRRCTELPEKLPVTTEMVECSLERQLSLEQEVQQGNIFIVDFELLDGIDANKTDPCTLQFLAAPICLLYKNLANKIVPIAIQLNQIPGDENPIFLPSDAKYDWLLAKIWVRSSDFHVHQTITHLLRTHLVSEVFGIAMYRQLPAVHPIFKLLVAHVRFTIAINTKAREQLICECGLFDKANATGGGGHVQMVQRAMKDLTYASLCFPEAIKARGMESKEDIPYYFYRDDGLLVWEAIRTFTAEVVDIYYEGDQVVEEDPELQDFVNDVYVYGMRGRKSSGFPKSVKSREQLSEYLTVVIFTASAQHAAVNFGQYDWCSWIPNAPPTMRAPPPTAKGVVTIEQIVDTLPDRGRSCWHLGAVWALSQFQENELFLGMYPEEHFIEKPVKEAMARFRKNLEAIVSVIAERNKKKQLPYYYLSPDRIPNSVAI
The assay can be described thus: In vitro inhibitory activity against 5-lipoxygenase in human polymorphonuclear (PMN) cells. To be noted: concentration not given here. The method in brief:
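Human PMN neutrophils (2×10^7 cells/mL) in HEPES buffer with 1 mM CaCl2, preincubated 4 min with test compound in DMSO vehicle. Then stimulated with [14C]arachidonic acid plus calcium ionophore A23187 for 5 min and stopped with methanol. 5-HETE was quantitated by HPLC. Reported as % inhibition versus vehicle, tested at 15 μM.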

The target in assay [15] is Cyclooxygenase (Homo sapiens) (UniProt P35354+P23219). The assay can be described thus: In vitro inhibitory activity against Prostaglandin G/H synthase in human platelets. On the set-up: concentration or dose not given beside the values. Particulars: concentration not given here. The method in brief: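 Human platelets (2×10^5/mL) in HEPES buffer with 0.5 mM EGTA and 1.5 mM CaCl2, incubated 4 min with compound in DMSO vehicle. Then given [14C]arachidonic acid and A23187 ionophore for 5 min and stopped with methanol. HHT was measured by reverse-phase HPLC. Reported as % inhibition of HHT versus vehicle, at 15 μM.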

In assay [16] the test system is Rattus norvegicus. The assay can be described thus: In vivo effect on prostaglandin and leukotriene mediated production in rat pleural cavity was assessed by the inhibition of TXB2 in 5-lipoxygenase/ cyclooxygenase at dose 40 mg/kg. Format: functional. The essentials:
as §1

For assay [17], the system named is Rattus norvegicus. Briefly: In vivo effect on prostaglandin and leukotriene mediated production in rat pleural cavity was assessed by the inhibition of cell influx in 5-lipoxygenase/ cyclooxygenase at dose 40 mg/kg. Format: functional. The essentials:
as §1

Assay [18] has as its system Rattus norvegicus. Briefly: In vivo effect on prostaglandin and leukotriene mediated production in rat pleural cavity was assessed by the inhibition of fluid volume in 5-lipoxygenase/ cyclooxygenase at dose 40 mg/kg. The class given is functional. The essentials:
as §1

Assay [19] relates to Rattus norvegicus. The assay can be described thus: In vivo effect on prostaglandin and leukotriene mediated production in rat pleural cavity was assessed by the inhibition of LTE4 in 5-lipoxygenase/ cyclooxygenase at dose 40 mg/kg.
Assay [20] concerns Rattus norvegicus. The assay can be described thus: In vivo effect on prostaglandin and leukotriene mediated production in rat pleural cavity was assessed by the inhibition of LTE4 in 5-lipoxygenase/ cyclooxygenase at dose 25 mg/kg. Format: functional. The method in brief: as §1
In assay [21] the test system is Rattus norvegicus. Briefly: In vivo effect on prostaglandin and leukotriene mediated production in rat pleural cavity was assessed by the inhibition of TxB2 in 5-lipoxygenase/ cyclooxygenase at dose 25 mg/kg.
Assay [22] deals with Rattus norvegicus. The assay can be described thus: In vivo effect on prostaglandin and leukotriene mediated production in rat pleural cavity was assessed by the inhibition of TXB2 in 5-lipoxygenase/ cyclooxygenase at dose 20 mg/kg. The class given is functional. The essentials:
as §1

Assay [23] concerns Rattus norvegicus. The assay can be described thus: In vivo effect on prostaglandin and leukotriene mediated production in rat pleural cavity was assessed by the inhibition of cell influx in 5-lipoxygenase/ cyclooxygenase at dose 20 mg/kg. Format: functional. The essentials:
as §1

The subject of assay [24] is Rattus norvegicus. Briefly: In vivo effect on prostaglandin and leukotriene mediated production in rat pleural cavity was assessed by the inhibition of fluid volume in 5-lipoxygenase/ cyclooxygenase at dose 20 mg/kg. Format: functional. The essentials: as §1
The subject of assay [25] is Rattus norvegicus. The assay can be described thus: In vivo effect on prostaglandin and leukotriene mediated production in rat pleural cavity was assessed by the inhibition of LTE4 in 5-lipoxygenase/ cyclooxygenase at dose 20 mg/kg.

A word on the inhibition in vivo: it is the percentage by which the read-out fell short of the control. Regarding `COc1ccc2c(c1)c(CC(=O)O)c(C)n2C(=O)c1ccc(Cl)cc1` [INDOMETHACIN], the inhibition in vivo at 1 mg/kg worked out at 48% in [1] and 24% in assay [2]. The inhibition in vivo at 2 mg/kg worked out at 88% in assay [3] and 70% in assay [4].

For orientation: ED50 means the dose at which the effect has come halfway, by size or by number of responders. By Inhibition is commonly meant the percentage by which the read-out fell short of the control. As usually defined, the inhibition is the relative decrease from the control value, in per cent. As to `CC1(C)C(=O)N(c2ccc(Cl)cc2)c2ncccc21`, the ED50 in assay [5] came to 4.5 mg/kg; in assay [6] it was 27.9 mg/kg. The inhibition in vivo at 25 mg/kg in assay [7] stood at 78%; in [8], 73%; in assay [9] it was 83%; in [10], 65%; in [11], 31%; in [12], 13%. Besides, the inhibition in vivo at 25 mg/kg in [13] was 54%. In assay [9] (25 mg/kg), this compound registered an Inhibition of 83%. For the same compound, the inhibition was found to be 13% in [14] and 47% in assay [15].

`CC1(C)C(=O)N(c2ccccc2)c2ncccc21`: the ED50 in assay [5] was determined as 21.9 mg/kg; in assay [6] it was 35.1 mg/kg. Further, the inhibition in vivo at 40 mg/kg was 54% in assay [16], 70% in assay [17] and 60% in [18]. The inhibition in vivo at 25 mg/kg in assay [10] was found to be 24%; in assay [12], 0%. For the same compound, the inhibition in assay [14] and in [15] was 0% in each case. Also, the LTE4 inhibition in [19] stood at 54%.

As for `CC(C)(C(=O)[O-])c1cccnc1Nc1ccc(Cl)cc1.[Na+]`, the ED50 turned out to be 11.3 mg/kg in assay [5] and 9.6 mg/kg in [6]. For the same compound, the inhibition in vivo at 25 mg/kg in assay [20] came to 76%; in assay [8], 62%; in assay [9], 71%; in assay [10] it was 34%; in [12], 14%. The inhibition in [14] amounted to 0%; in assay [15] it was 28%. The TxB2 inhibition in [21] stood at 81%.

`CC1(C)C(=O)N(c2ccc(F)cc2)c2ncccc21`: the figures for the ED50 in [5] and in [6] were 4.5 mg/kg and 29.5 mg/kg, respectively. Further, the inhibition in vivo at 20 mg/kg in [22] came out at 53%; in assay [23], 70%; in assay [24], 43%. Besides, the inhibition in vivo at 25 mg/kg was 48% in assay [10] and 0% in [12]. In addition, the inhibition worked out at 2% in assay [14] and 0% in assay [15]. The LTE4 inhibition in [25] amounted to 36%.
